Reference: ChEMBL document CHEMBL1141482, “Selective, high affinity A(2B) adenosine receptor antagonists: N-1 monosubstituted 8-(pyrazol-4-yl)xanthines” (Bioorg Med Chem Lett, 2008)

Tests used:
Homo sapiens [1] = species: Homo sapiens; assay: Selectivity for human A2B receptor over human A3 receptor
Adenosine receptor A2a = Adenosine receptor A2a (Homo sapiens, UniProt P29274); assay: Displacement of [3H]ZM241385 from human A2A receptor expressed in HEK293 cell membranes
Outline: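 A2A affinity by competition with 3H-ZM241385 (2 nM) for binding sites in membranes from HEK-A2A cells.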

Homo sapiens [2] = species: Homo sapiens; assay: Selectivity for human A2B receptor over human A1 receptor
Homo sapiens [3] = species: Homo sapiens; assay: Selectivity for human A2B receptor over human A2A receptor
Adenosine receptor A2b = molecular target: T1, Adenosine receptor A2b (Homo sapiens, UniProt P29275); assay: Displacement of [3H]-ZM241385 from human A2B receptor expressed in HEK293 cell membranes
T1 sequence (P29275 whole entry): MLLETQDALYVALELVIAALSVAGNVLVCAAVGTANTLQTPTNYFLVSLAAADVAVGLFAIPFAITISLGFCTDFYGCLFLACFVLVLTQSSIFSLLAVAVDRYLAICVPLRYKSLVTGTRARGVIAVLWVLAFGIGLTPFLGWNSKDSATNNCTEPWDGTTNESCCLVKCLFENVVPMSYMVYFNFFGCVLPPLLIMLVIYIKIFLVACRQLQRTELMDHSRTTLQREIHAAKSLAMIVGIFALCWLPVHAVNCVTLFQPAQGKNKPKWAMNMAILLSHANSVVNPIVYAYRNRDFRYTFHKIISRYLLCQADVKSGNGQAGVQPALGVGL
Outline: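 Membranes from HEK cells expressing A2B; binding sites labeled with 3H-ZM241385 at 14 nM and displaced competitively.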

Adenosine receptor A3 = molecular target: T2, Adenosine receptor A3 (Homo sapiens, UniProt P0DMS8); assay: Displacement of [125I]-AB-MECA from human A3 receptor expressed in CHO cells; format: cell-based
T2 sequence (P0DMS8 whole entry): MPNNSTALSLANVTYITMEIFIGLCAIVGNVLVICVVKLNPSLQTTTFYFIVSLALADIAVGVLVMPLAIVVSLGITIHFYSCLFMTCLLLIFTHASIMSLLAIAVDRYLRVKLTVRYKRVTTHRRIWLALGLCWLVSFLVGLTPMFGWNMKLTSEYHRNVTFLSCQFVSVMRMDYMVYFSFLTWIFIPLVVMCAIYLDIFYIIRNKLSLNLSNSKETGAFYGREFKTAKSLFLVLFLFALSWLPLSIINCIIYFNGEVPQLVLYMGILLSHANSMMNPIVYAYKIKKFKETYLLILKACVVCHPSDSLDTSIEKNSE
Outline: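 A3 binding: competition for sites labeled by 125I-AB-MECA using CHO cells expressing the A3 receptor.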

Adenosine receptor A1 = molecular target: T3, Adenosine receptor A1 (Homo sapiens, UniProt P30542); assay: Displacement of [3H]-CPX from human A1 receptor expressed in CHO cell membranes
T3 sequence (P30542 whole entry): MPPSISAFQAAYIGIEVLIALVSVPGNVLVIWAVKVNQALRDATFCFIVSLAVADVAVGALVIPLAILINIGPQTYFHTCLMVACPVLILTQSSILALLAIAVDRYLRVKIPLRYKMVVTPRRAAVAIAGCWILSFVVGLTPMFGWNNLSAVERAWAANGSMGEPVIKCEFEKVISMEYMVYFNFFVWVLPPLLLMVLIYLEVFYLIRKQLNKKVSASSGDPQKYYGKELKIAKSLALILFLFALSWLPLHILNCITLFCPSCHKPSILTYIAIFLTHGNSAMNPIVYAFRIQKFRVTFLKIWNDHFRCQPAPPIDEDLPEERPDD
Outline: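 Competitive binding on membranes prepared from A1-expressing CHO cells, radioligand 3H-CPX at 0.5 nM.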

Adenosine receptor A2a, sequence (P29274 whole entry): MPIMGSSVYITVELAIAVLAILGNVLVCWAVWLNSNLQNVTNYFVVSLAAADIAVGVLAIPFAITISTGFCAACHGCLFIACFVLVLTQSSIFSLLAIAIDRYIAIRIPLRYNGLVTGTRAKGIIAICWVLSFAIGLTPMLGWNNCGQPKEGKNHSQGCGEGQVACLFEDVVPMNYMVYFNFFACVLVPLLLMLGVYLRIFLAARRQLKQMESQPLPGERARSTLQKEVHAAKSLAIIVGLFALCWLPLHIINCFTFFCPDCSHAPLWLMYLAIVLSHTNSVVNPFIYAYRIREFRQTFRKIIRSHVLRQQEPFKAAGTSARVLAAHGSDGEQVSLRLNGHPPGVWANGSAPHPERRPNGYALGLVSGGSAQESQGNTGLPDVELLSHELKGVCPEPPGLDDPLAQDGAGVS

Structure (SMILES)	Ratio Ki (Homo sapiens [1])	Ki (Adenosine receptor A2a)	Ratio Ki (Homo sapiens [2])	Ratio Ki (Homo sapiens [3])	Ki (Adenosine receptor A2b)	Ki (Adenosine receptor A3)	Ki (Adenosine receptor A1)
CCCCn1c(=O)[nH]c2nc(-c3cnn(Cc4noc(-c5ccc(Cl)cc5)n4)c3)[nH]c2c1=O	> 400	> 5000 nM	> 260	> 210	23 nM	> 9000 nM	> 6000 nM
CCn1c(=O)[nH]c2nc(-c3cnn(Cc4cccc(C(F)(F)F)c4)c3)[nH]c2c1=O	> 1500	> 5000 nM	> 1000	> 830	6 nM	> 9000 nM	> 6000 nM
CCCn1c(=O)[nH]c2nc(-c3cnn(Cc4noc(-c5ccc(C(F)(F)F)cc5)n4)c3)[nH]c2c1=O	> 600	> 5000 nM	90	> 300	15 nM	> 9000 nM	1400 nM
O=c1[nH]c2nc(-c3cnn(Cc4noc(-c5ccc(Cl)cc5)n4)c3)[nH]c2c(=O)n1CC1CC1	> 190	> 5000 nM	> 120	> 100	48 nM	> 9000 nM	> 6000 nM
CCCn1c(=O)[nH]c2nc(-c3cnn(Cc4noc(-c5ccc(Cl)cc5)n4)c3)[nH]c2c1=O	> 1280	> 5000 nM	> 850	> 700	7 nM	> 9000 nM	> 6000 nM
CCCn1c(=O)[nH]c2nc(-c3cnn(Cc4cccc(C(F)(F)F)c4)c3)[nH]c2c1=O	80	> 5000 nM	> 750	> 620	8 nM	700 nM	> 6000 nM
CCCn1c(=O)[nH]c(=O)c2[nH]c(-c3cnn(Cc4ccccc4)c3)nc21	–	–	–	–	> 6000 nM	–	–
O=c1[nH]c2nc(-c3cnn(Cc4cccc(C(F)(F)F)c4)c3)[nH]c2c(=O)n1CC1CC1	300	> 5000 nM	> 2000	> 1600	3 nM	1000 nM	> 6000 nM
CCCn1c(=O)c2[nH]c(-c3cnn(Cc4cccc(C(F)(F)F)c4)c3)nc2n(CCC)c1=O	10	–	12	27	–	140 nM	160 nM
O=c1[nH]c2nc(-c3cnn(Cc4noc(-c5ccc(C(F)(F)F)cc5)n4)c3)[nH]c2c(=O)n1CC1CC1	> 700	> 5000 nM	> 460	> 380	13 nM	> 9000 nM	> 6000 nM
CCCn1c(=O)c2[nH]c(-c3cnn(Cc4ccccc4)c3)nc2n(CCC)c1=O	16	–	7	26	–	–	–
O=c1[nH]c(=O)n(Cc2ccccc2)c2nc(-c3cnn(Cc4ccccc4)c3)[nH]c12	–	–	–	–	> 6000 nM	–	–
CCCn1c(=O)c2[nH]c(-c3cnn(Cc4cccc(F)c4)c3)nc2n(CCC)c1=O	4	–	13	18	–	58 nM	–
CCCCn1c(=O)[nH]c(=O)c2[nH]c(-c3cnn(Cc4ccccc4)c3)nc21	–	–	–	–	> 6000 nM	–	–
CCCn1c(=O)c2[nH]c(-c3cnn(Cc4noc(-c5ccccc5)n4)c3)nc2n(CCC)c1=O	30	–	50	85	–	–	–
CCCCn1c(=O)[nH]c2nc(-c3cnn(Cc4cccc(C(F)(F)F)c4)c3)[nH]c2c1=O	> 300	> 5000 nM	> 200	> 170	30 nM	> 9000 nM	> 6000 nM

Other lines, results leading:

Ratio Ki (Homo sapiens [1])	Ki (Adenosine receptor A2a)	Ratio Ki (Homo sapiens [2])	Ratio Ki (Homo sapiens [3])	Ki (Adenosine receptor A2b)	Ki (Adenosine receptor A3)	Ki (Adenosine receptor A1)	Structure (SMILES)
3	3400 nM	150	100	34 nM	110 nM	5100 nM	CCCCn1c(=O)[nH]c2nc(-c3cnn(Cc4ccccc4)c3)[nH]c2c1=O
–	–	–	–	> 6000 nM	–	–	O=c1[nH]c2nc(-c3cnn(Cc4ccccc4)c3)[nH]c2c(=O)n1Cc1ccccc1
70	> 5000 nM	> 250	> 200	24 nM	1600 nM	> 6000 nM	CC(C)Cn1c(=O)[nH]c2nc(-c3cnn(Cc4cccc(F)c4)c3)[nH]c2c1=O
130	–	110	30	–	–	–	CCCn1c(=O)c2[nH]c(-c3cnn(Cc4cc(-c5ccccc5)on4)c3)nc2n(CCC)c1=O
> 650	> 5000 nM	> 400	> 350	14 nM	> 9000 nM	> 6000 nM	CC(C)Cn1c(=O)[nH]c2nc(-c3cnn(Cc4noc(-c5ccc(C(F)(F)F)cc5)n4)c3)[nH]c2c1=O
30	> 5000 nM	> 80	> 70	73 nM	2120 nM	> 6000 nM	CCn1c(=O)[nH]c2nc(-c3cnn(Cc4cccc(F)c4)c3)[nH]c2c1=O
–	> 5000 nM	> 30	> 30	170 nM	–	> 6000 nM	CCCn1c(=O)[nH]c2nc(-c3cnn(Cc4cc(-c5ccc(Cl)cc5)on4)c3)[nH]c2c1=O
40	3800 nM	150	100	37 nM	1500 nM	5600 nM	CCn1c(=O)[nH]c2nc(-c3cnn(Cc4ccccc4)c3)[nH]c2c1=O
> 320	> 5000 nM	> 210	> 180	28 nM	> 9000 nM	> 6000 nM	CC(C)Cn1c(=O)[nH]c2nc(-c3cnn(Cc4cccc(C(F)(F)F)c4)c3)[nH]c2c1=O
30	2760 nM	550	460	6 nM	180 nM	3290 nM	O=c1[nH]c2nc(-c3cnn(Cc4ccccc4)c3)[nH]c2c(=O)n1CC1CC1
–	–	–	–	> 6000 nM	–	–	CC(C)Cn1c(=O)[nH]c(=O)c2[nH]c(-c3cnn(Cc4ccccc4)c3)nc21
15	1730 nM	160	160	11 nM	160 nM	1800 nM	CCCn1c(=O)[nH]c2nc(-c3cnn(Cc4cccc(F)c4)c3)[nH]c2c1=O
–	100 nM	42	20	5 nM	–	210 nM	O=c1[nH]c2nc(-c3cnn(Cc4cccc(F)c4)c3)[nH]c2c(=O)n1CC1CC1
> 600	> 5000 nM	200	> 300	15 nM	> 9000 nM	3500 nM	CCCn1c(=O)[nH]c2nc(-c3cnn(Cc4noc(-c5ccccc5)n4)c3)[nH]c2c1=O
–	–	–	–	> 6000 nM	–	–	CCn1c(=O)[nH]c(=O)c2[nH]c(-c3cnn(Cc4ccccc4)c3)nc21
90	> 5000 nM	> 460	> 380	13 nM	1100 nM	> 6000 nM	CC(C)Cn1c(=O)[nH]c2nc(-c3cnn(Cc4ccccc4)c3)[nH]c2c1=O
–	–	–	–	> 6000 nM	–	–	Cn1c(=O)[nH]c(=O)c2[nH]c(-c3cnn(Cc4ccccc4)c3)nc21
> 400	> 5000 nM	> 270	> 230	22 nM	> 9000 nM	> 6000 nM	CCCn1c(=O)[nH]c2nc(-c3cnn(Cc4cc(-c5ccccc5)on4)c3)[nH]c2c1=O
> 750	> 5000 nM	> 500	> 410	12 nM	> 9000 nM	> 6000 nM	CC(C)Cn1c(=O)[nH]c2nc(-c3cnn(Cc4cc(-c5ccccc5)on4)c3)[nH]c2c1=O
10	> 5000 nM	120	> 380	13 nM	120 nM	1600 nM	CCCn1c(=O)[nH]c2nc(-c3cnn(Cc4ccccc4)c3)[nH]c2c1=O
> 600	> 5000 nM	> 400	> 300	15 nM	> 9000 nM	> 6000 nM	O=c1[nH]c2nc(-c3cnn(Cc4cc(-c5ccc(C(F)(F)F)cc5)on4)c3)[nH]c2c(=O)n1CC1CC1
